What was measured:
[1] = system: U87-MG; assay: SRB proliferation assay, U87-MG glioma cells; assay type: cell-based, human; settings: HA vs U87-MG
Procedure, shortened: (§1)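 Each ratio is the IC50 in normal human astrocytes divided by the IC50 in the glioma line. Glioma IC50 came from an SRB proliferation assay after 72 h of treatment across a concentration series. Doxorubicin was the positive control and untreated cells the negative control. Values are means ± S.D.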

[2] = system: U251 cells; assay: Cell cycle assay; assay type: cell-based, human; settings: U251, 0.8 μM, 12 h
[3] = system: C6; assay: SRB proliferation assay, C6 glioma cells; assay type: cell-based, rat; settings: HA vs C6
Procedure, shortened: as §1

[4] = system: U87-MG cells; assay: Cell cycle assay; assay type: cell-based, human; settings: 0.8 μM, 12 h
[5] = system: human astrocytes (HA); assay: Growth inhibition of normal human astrocytes; assay type: cell-based; settings: Astrocyte, read-out: IC50, human astrocytes (HA)
[6] = system: U251; assay: SRB proliferation assay, U251 glioma cells; assay type: cell-based, human; settings: HA vs U251
Procedure, shortened: as §1

[7] = system: SHG-44; assay: SRB proliferation assay, SHG-44 glioma cells; assay type: cell-based, human; settings: HA vs SHG-44
Procedure, shortened: as §1

[8] = system: PKM2; assay: Western blot expression level in U87-MG cells: PKM2; assay type: cell-based, human; settings: 10 µM, 48 h (Fig. S83)
Procedure, shortened: (§2)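 U87-MG cells were treated for 48 h with test compound (5 or 10 μM) or left untreated as control. Protein was extracted and analysed by western blot, with β-actin as internal loading control.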

[9] = system: FASN; assay: Western blot expression level in U87-MG cells: FASN; assay type: cell-based, human; settings: 10 µM, 48 h (Fig. S83)
Procedure, shortened: as §2

[10] = system: GLS; assay: Western blot expression level in U87-MG cells: GLS; assay type: cell-based, human; settings: 10 µM, 48 h (Fig. S83)
Procedure, shortened: as §2

[11] = system: HK2; assay: Western blot expression level in U87-MG cells: HK2; assay type: cell-based, human; settings: 10 µM, 48 h (Fig. S83)
Procedure, shortened: as §2

[12] = system: human erythrocytes; assay: Intracellular K+ uptake in erythrocytes; assay type: cell-based; settings: 90 min
Procedure, shortened: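 Fresh human blood was spun at 660 g for 10 min at 4 °C. Erythrocytes were washed three times in GNS buffer (50 g/L glucose, 9 g/L NaCl) and made into a 50% suspension. Cells were treated with test compound in isotonic KCl for 90 min at 37 °C, with a positive control ionophore, then stopped on ice. They were washed five times in cold GNS, haemolysed in water overnight, and digested in HNO3/HClO4. K+ was measured by atomic absorption against a KCl calibration curve.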

SMILES: COc1cccc2c1C(=O)c1c(O)c3c(c(O)c1C2=O)C[C@@](O)(C(=O)CO)C[C@@H]3O[C@H]1C[C@H](N)[C@H](O)[C@H](C)O1 [Doxorubicin (DOX), Doxorubicin]
- Ratios of IC50HA/IC50GC, U87-MG [1]: 22
- G0/G1, percentage of cells [2]: 71.45%
- G2/GM, percentage of cells [2]: 13.04%
- S, percentage of cells [2]: 15.51%
- Compound(G0/G1)−CON(G0/G1) ([2]; increase vs control): 26.97%
- Ratios of IC50HA/IC50GC, C6 [3]: 17
- G0/G1, percentage of cells [4]: 90.65%
- G2/GM, percentage of cells [4]: 3.83%
- S, percentage of cells [4]: 5.52%
- Compound(G0/G1)−CON(G0/G1) ([4]; increase vs control): 49.69%
- IC50 [5]: 8.7 ± 1.2 µM
- Ratios of IC50HA/IC50GC, U251 [6]: 3
- Ratios of IC50HA/IC50GC, SHG-44 [7]: 5

SMILES: CC(C)[C@@H]1NC(=O)[C@H](C)OC(=O)[C@@H](C(C)C)NC(=O)[C@@H](C(C)C)OC(=O)[C@H](C(C)C)NC(=O)[C@H](C)OC(=O)[C@@H](C(C)C)NC(=O)[C@@H](C(C)C)OC(=O)[C@H](C(C)C)NC(=O)[C@H](C)OC(=O)[C@@H](C(C)C)NC(=O)[C@@H](C(C)C)OC1=O [Compound 1, valinomycin]
- expression level of PKM2 [8]: little effect on the downregulation
- expression level of FANS [9]: remarkably reduced expression levels
- expression level of GLS [10]: remarkably reduced expression levels
- expression level of HK2 [11]: remarkably reduced expression levels
- + % increase of intracellular K+ = (Compound−CON)/CON × 100% ([12]; 0.01 μM): 19.06%
- K+ (intracellular, erythrocytes) ([12]; 0.01 μM): 3.81 ± 0.01 mg/mL
- + % increase of intracellular K+ = (Compound−CON)/CON × 100% ([12]; 0.05 μM): 83.43%
- K+ (intracellular, erythrocytes) ([12]; 0.05 μM): 5.87 ± 0.00 mg/mL
- + % increase of intracellular K+ = (Compound−CON)/CON × 100% ([12]; 0.1 μM): 75.63%
- K+ (intracellular, erythrocytes) ([12]; 0.1 μM): 5.62 ± 0.01 mg/mL

Source: PMC7111624 (Phytochemistry, 2016)
